In publication PMC7226180 (Cancer Science, 2020):
Where two headings read alike, the source gives them in different places. Marks after values point to notes of the source that are not given here.

Tests used:
MV‐4‐11 = assay: cells; format: cell-based; conditions: Homo sapiens, MV4-11, 144 h, read-out: Proliferation inhibition IC50 (mean ± SD)
MCF‐7 xenograft = assay: MCF‐7 s.c. human tumor xenograft; format: in vivo, BALB/c nude mice; conditions: 50 mg/kg; for TGI: MCF‐7 s.c. xenograft, i.g., QD 21 d; for Mean tumor size: MCF‐7 xenograft, day 20 (vehicle 703 mm^3)
A549 = assay: cells; format: cell-based; conditions: Homo sapiens, A549, 144 h, read-out: Proliferation inhibition IC50 (mean ± SD)
MCF‐7/ARO = assay: cells; format: cell-based; conditions: 144 h, read-out: Proliferation inhibition IC50 (mean ± SD)
[1] = tested on: Rb^Ser780 phosphorylation in MCF‐7 cells; assay: Western blot of Rb, p‐Rb Ser780 and cyclin D1; format: cell-based; conditions: MCF‐7, 24 h; for Rb^Ser780 phosphorylation and total Rb protein levels: dose‐dependent
Procedure, shortened: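 MCF-7 cells were treated with a range of test compound concentrations for 24 h, then lysed in buffer containing phosphatase inhibitors. Lysates were separated, transferred and probed for Rb, p-Rb Ser780 and cyclin D, with β-tubulin or β-actin as loading controls. Bands were detected by HRP luminol chemiluminescence.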

Calu‐3 = assay: cells; format: cell-based; conditions: Homo sapiens, Calu-3, 144 h, read-out: Proliferation inhibition IC50 (mean ± SD)
in vivo = assay: in vivo; set-up: species or system female BALB/c nude mice
[2] = tested on: ER/progesterone receptor+/HER2− advanced breast cancer; conditions: women, LY2835219 plus anastrozole or letrozole; cited from earlier work
SW620 = assay: cells; format: cell-based; conditions: Homo sapiens, SW-620, 144 h, read-out: Proliferation inhibition IC50 (mean ± SD)
breast cancer = conditions: cited from earlier work
T‐47D = assay: cells; format: cell-based; conditions: Homo sapiens, T47D, 144 h, read-out: Proliferation inhibition IC50 (mean ± SD)
MCF‐7 = assay: cells; format: cell-based; conditions: Homo sapiens, MCF7, 144 h, read-out: Proliferation inhibition IC50 (mean ± SD)
LN‐18 = assay: cells; format: cell-based; conditions: Homo sapiens, LN-18, 144 h, read-out: Proliferation inhibition IC50 (mean ± SD)
MCF‐7 cells = assay: Senescence assay; format: cell-based; conditions: MCF‐7, 12‐day exposure, dose‐dependent
Procedure, shortened: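 MCF-7 cells grown at 37°C, 5% CO₂ in DMEM or RPMI-1640 with 10% FBS. Seeded in 6-well plates and exposed to the test compound at the indicated concentrations, or vehicle, for 12 days. Then stained with SA-β-galactosidase staining solution following the kit instructions. Stocks were 10 mmol/L in DMSO.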

U87‐MG xenograft = assay: U87‐MG s.c. human tumor xenograft; format: in vivo, BALB/c nude mice; conditions: i.g., QD 18 d, 50 mg/kg
ES‐2 = assay: cells; format: cell-based; conditions: Homo sapiens, ES-2, 144 h, read-out: Proliferation inhibition IC50 (mean ± SD)
CDK3 = CDK3 (Homo sapiens, UniProt Q00526); assay: Enzymatic profiling, LANCE Ultra assay; format: biochemical
CDK3, sequence (Q00526 whole entry): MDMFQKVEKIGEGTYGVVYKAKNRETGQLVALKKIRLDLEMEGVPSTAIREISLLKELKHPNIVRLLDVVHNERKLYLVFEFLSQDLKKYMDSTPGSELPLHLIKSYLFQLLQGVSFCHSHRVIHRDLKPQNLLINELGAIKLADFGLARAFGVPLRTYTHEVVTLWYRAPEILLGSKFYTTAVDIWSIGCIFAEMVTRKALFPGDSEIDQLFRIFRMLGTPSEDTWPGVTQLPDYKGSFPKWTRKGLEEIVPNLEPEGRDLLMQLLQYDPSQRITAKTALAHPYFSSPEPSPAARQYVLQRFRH
CDK3, sequence (P24864 whole entry, further chain): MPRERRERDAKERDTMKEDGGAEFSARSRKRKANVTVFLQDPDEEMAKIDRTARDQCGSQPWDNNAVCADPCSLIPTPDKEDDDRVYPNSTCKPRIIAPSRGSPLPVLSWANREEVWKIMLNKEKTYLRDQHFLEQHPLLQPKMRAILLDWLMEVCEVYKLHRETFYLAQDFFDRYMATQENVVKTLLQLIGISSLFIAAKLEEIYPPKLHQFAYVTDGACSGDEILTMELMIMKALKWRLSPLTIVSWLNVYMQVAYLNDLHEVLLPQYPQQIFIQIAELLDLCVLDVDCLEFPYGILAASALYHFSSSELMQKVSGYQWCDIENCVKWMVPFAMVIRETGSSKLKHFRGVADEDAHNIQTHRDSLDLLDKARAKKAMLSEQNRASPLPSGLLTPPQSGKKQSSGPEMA

Colo‐205 xenograft = assay: Colo‐205 s.c. human tumor xenograft; format: in vivo, BALB/c nude mice; conditions: Colo‐205 s.c. xenograft, i.g., QD 14 d, 50 mg/kg
[3] = tested on: U87‐MG‐Luc human glioblastoma; assay: U87‐MG‐Luc human glioblastoma orthotopic model; format: in vivo, female BALB/c nude mice; conditions: for Median survival time (mean ± SEM): 75 mg/kg (vehicle 30 ± 1 d); for Increase life span: 75 mg/kg, compared with vehicle
Procedure, shortened: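 Female BALB/c nude mice, 6–8 weeks old, received 3 × 10⁵ U87-MG-Luc cells with 20% Matrigel. Cells were injected slowly into a skull hole about 2 mm right of the anterior fontanel and 1 mm ahead of the coronal. On day 8, mice were randomized by bioluminescence and dosed orally once daily. Survival was followed by Kaplan–Meier; life-span increase is relative to vehicle, with P by comparison to vehicle.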

MV4‐11 xenograft = assay: MV4‐11 s.c. human tumor xenograft; format: in vivo, BALB/c nude mice; conditions: MV4‐11 s.c. xenograft, i.g., QD 20 d, 50 mg/kg
HepG2 = assay: cells; format: cell-based; conditions: Homo sapiens, HepG2, 144 h, read-out: Proliferation inhibition IC50 (mean ± SD)
MCF‐7/ARO xenograft = assay: MCF‐7/ARO s.c. human tumor xenograft, single agents; format: in vivo, BALB/c nude mice; conditions: MCF‐7/ARO s.c. xenograft, i.g., QD 21 d, 150 mg/kg
[4] = tested on: ER+ metastatic breast cancer; conditions: patients, cited from earlier work
[5] = tested on: recurrent Rb‐positive glioblastoma; conditions: adult patients, phase II trial; cited from earlier work
[6] = female, BALB/c nude, mouse, in vivo, 75 mg/kg

Compound	IC50 (MV‐4‐11)	TGI (MCF‐7 xenograft)	Mean tumor size (MCF‐7 xenograft)	IC50 (A549)	IC50 (MCF‐7/ARO)	Expression of cyclin D1 [1]	Rb^Ser780 phosphorylation and total Rb protein levels [1]	IC50 (Calu‐3)	IC50 (SW620)	IC50 (T‐47D)	IC50 (LN‐18)	Cell senescence (SA‐β‐gal staining) (MCF‐7 cells)	TGI (U87‐MG xenograft)	IC50 (ES‐2)	TGI (Colo‐205 xenograft)	Median survival time (mean ± SEM) [3]	Increase life span [3]	TGI (MV4‐11 xenograft)	IC50 (HepG2)	TGI (MCF‐7/ARO xenograft)	other results
CCN1CCN(Cc2ccc(Nc3ncc(F)c(-c4cc(F)c5nc(C)n(C(C)C)c5c4)n3)nc2)CC1 [LY2835219, abemaciclib]	79.8 ± 35.3 nM	114%	94 mm^3	264 ± 28.4 nM	327 ± 43.8 nM	without significantly altering	significant decrease	1000 ± 30 nM	283 ± 42.7 nM	672 ± 119 nM	244 ± 3 nM	could induce cell senescence	131^**,## %	27.8 ± 10.3 nM	82^** %	42 ± 2 days	40.00%	54^**, # %	82.3 ± 20.4 nM	67^** %	Levels in the plasma and brain compared with SPH3643 (in vivo; 24 hours after the final dose): markedly lower; Kp at 1.5 h (in vivo; [6]): 0.26 ± 0.13; Kp at 24 h (in vivo; [6]): 0.27 ± 0.08; Objective response rate and PFS [2]: significantly improved; PFS (breast cancer; LY2835219 plus fulvestrant): 16.4 months; IC50 (MCF‐7): 218 ± 8.7 nM; IC50 (CDK3): 482 nM
N#Cc1ccc(C(c2ccc(C#N)cc2)n2cncn2)cc1 [Letrozole, letrozole]	–	–	–	–	–	–	–	–	–	–	–	–	–	–	–	–	–	–	–	–	Disease‐free survival ([4]; letrozole single‐agent treatment): 10.2 months
CC(=O)c1c(C)c2cnc(Nc3ccc(N4CCNCC4)cn3)nc2n(C2CCCC2)c1=O [Palbociclib, palbociclib]	43.1 ± 9.5 nM	84%	256 mm^3	795 ± 34.5 nM	374 ± 48.7 nM	without significantly altering	significant decrease	> 10000 nM	268 ± 36.8 nM	1120 ± 686 nM	112 ± 25.6 nM	could induce cell senescence	96^** %	53.4 ± 1.3 nM	93^** %	35 ± 10 days	16.67%	68^** %	60.6 ± 9 nM	67^** %	Single‐agent efficacy [5]: failed to achieve; Disease‐free survival ([4]; palbociclib together with letrozole): 20.2 months
C[C@]12CC[C@@H]3c4ccc(O)cc4C[C@@H](CCCCCCCCC[S+]([O-])CCCC(F)(F)C(F)(F)F)[C@H]3[C@@H]1CC[C@@H]2O (stereo partly drawn) [fulvestrant]	–	–	–	–	–	–	–	–	–	–	–	–	–	–	–	–	–	–	–	–	PFS (breast cancer; fulvestrant alone): 9.3 months
